Reference: ChEMBL document CHEMBL1136055, “3-Heteroaryl-2-pyridones: benzodiazepine site ligands with functional delectivity for alpha 2/alpha 3-subtypes of human GABA(A) receptor-ion channels” (J Med Chem, 2002)

Experiments:
[1] = biological target: T1, GABA-A receptor; alpha-1/beta-3/gamma-2 (Homo sapiens, UniProt P14867+P18507+P28472); test: Inhibition of [3H]Ro-151788 binding to human GABA A receptor (alpha-1-beta-3-gamma-2) stably expressed in L(tk-) cells.; type: cell-based
T1 sequence (P14867 whole entry): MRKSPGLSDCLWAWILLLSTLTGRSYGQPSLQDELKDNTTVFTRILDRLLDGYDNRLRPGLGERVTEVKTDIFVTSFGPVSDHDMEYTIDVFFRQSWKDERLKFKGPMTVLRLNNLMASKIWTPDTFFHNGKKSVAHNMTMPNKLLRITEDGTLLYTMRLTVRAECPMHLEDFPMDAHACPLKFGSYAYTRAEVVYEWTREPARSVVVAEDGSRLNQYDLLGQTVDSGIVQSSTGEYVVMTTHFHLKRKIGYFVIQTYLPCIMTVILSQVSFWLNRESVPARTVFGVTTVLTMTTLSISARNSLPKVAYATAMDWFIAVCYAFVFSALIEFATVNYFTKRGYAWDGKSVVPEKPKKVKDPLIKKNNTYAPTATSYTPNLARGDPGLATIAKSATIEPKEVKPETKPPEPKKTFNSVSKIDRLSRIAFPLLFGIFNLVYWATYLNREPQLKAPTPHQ
T1 sequence (P18507 whole entry): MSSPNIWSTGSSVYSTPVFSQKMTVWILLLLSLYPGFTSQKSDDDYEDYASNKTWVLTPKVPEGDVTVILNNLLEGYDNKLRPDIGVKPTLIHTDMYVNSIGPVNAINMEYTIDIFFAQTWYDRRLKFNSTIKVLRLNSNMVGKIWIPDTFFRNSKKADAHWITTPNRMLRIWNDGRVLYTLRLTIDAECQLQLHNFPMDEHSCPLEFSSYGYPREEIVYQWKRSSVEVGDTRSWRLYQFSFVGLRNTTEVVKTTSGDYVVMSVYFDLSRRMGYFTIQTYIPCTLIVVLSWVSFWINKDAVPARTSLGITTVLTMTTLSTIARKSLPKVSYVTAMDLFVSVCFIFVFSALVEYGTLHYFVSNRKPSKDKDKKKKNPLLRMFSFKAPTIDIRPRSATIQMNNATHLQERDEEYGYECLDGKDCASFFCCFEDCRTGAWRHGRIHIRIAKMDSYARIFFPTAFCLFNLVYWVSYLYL
T1 sequence (P28472 whole entry): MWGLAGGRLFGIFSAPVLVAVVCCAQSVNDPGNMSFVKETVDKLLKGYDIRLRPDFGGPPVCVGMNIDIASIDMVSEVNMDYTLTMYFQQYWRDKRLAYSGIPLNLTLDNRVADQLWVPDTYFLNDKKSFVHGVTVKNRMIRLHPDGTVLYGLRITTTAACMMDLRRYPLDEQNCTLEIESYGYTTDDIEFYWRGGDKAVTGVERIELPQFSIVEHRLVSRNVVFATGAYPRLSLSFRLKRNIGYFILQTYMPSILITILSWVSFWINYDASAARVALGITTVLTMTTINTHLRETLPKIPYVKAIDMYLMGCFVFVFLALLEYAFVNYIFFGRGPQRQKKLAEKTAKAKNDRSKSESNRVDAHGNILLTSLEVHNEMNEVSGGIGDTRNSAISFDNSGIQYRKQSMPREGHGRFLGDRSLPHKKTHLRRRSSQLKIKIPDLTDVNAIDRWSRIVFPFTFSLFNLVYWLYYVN

[2] = biological target: GABA-A receptor; alpha-1/beta-3/gamma-2 (Homo sapiens) (UniProt P14867+P18507+P28472); test: Modulatory effect on coapplication with GABA at human Gamma-aminobutyric acid A receptor alpha-1-beta-3-gamma-2 in Xenopus oocyte.
Outline: (§1)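 Two-electrode voltage clamp of Xenopus oocytes transiently expressing human α1, α2 or α3 β3γ2S receptors. Test compound is co-applied with GABA at its EC20 (GABA range 4-30 µM). Result is the % change in GABA current, mean (SEM), n = 3-7, at the stated test compound concentration (µM).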

[3] = biological target: T2, GABA-A receptor; alpha-2/beta-3/gamma-2 (Homo sapiens, UniProt P18507+P28472+P47869); test: Displacement of [3H]Ro-151788 from human Gamma-aminobutyric acid A receptor alpha-2-beta-3-gamma-2 stably expressed in L(tk-) cells; type: cell-based
T2 sequence (P18507 whole entry): T1 sequence (P18507 whole entry)
T2 sequence (P28472 whole entry): T1 sequence (P28472 whole entry)
T2 sequence (P47869 whole entry): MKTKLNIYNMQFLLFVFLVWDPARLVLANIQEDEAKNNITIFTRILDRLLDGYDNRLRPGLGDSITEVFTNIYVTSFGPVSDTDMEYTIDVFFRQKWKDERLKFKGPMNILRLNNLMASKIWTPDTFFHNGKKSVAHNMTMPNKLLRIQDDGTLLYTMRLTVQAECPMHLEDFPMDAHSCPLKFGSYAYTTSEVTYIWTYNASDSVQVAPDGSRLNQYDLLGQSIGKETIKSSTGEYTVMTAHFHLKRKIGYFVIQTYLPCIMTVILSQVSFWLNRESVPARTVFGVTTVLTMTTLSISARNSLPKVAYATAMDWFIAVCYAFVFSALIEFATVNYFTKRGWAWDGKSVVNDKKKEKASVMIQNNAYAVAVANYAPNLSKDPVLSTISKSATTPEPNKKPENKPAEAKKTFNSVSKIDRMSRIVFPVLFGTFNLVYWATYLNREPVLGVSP
Outline: (§2)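 Competition binding against [3H]Ro15-1788 on cloned human α1/α2/α3/α5 β3γ2S receptors stably expressed in L(tk-) cells. Six to eight test concentrations spaced in half-log steps. Ki given as mean (SEM), n = 3-5, reported to two significant figures.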

[4] = biological target: GABA-A receptor; alpha-3/beta-3/gamma-2 (Homo sapiens) (UniProt P18507+P28472+P34903); test: Modulatory effect on coapplication with GABA at human Gamma-aminobutyric acid A receptor alpha-3-beta-3-gamma-2 in Xenopus oocytes.; type: cell-based; conditions: Oocyte; outline: as §1
[5] = biological target: T3, GABA-A receptor; alpha-5/beta-3/gamma-2 (Homo sapiens, UniProt P18507+P28472+P31644); test: Inhibition of [3H]Ro-151788 binding to human GABA A receptor (alpha-5-beta-3-gamma-2) stably expressed in L(tk-) cells.; type: cell-based; outline: as §2
T3 sequence (P18507 whole entry): T1 sequence (P18507 whole entry)
T3 sequence (P28472 whole entry): T1 sequence (P28472 whole entry)
T3 sequence (P31644 whole entry): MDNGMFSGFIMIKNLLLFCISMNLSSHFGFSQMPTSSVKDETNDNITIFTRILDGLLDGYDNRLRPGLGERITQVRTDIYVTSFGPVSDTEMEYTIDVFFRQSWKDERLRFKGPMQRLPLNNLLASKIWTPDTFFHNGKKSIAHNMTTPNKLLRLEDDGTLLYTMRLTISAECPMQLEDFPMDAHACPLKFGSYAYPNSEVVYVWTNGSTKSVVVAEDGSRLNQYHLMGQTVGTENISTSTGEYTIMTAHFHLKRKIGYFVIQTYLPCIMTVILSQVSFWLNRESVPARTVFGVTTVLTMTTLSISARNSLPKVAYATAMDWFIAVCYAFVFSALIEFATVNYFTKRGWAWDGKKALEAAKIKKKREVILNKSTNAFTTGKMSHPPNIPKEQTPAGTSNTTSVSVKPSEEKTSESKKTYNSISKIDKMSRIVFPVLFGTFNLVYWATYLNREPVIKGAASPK

[6] = biological target: GABA-A receptor; alpha-2/beta-3/gamma-2 (Homo sapiens) (UniProt P18507+P28472+P47869); test: Modulatory effect on coapplication with GABA at human Gamma-aminobutyric acid A receptor alpha-2-beta-3-gamma-2 expressed inXenopus oocytes; type: cell-based; conditions: Oocyte; outline: as §1
[7] = biological target: T4, GABA-A receptor; alpha-3/beta-3/gamma-2 (Homo sapiens, UniProt P18507+P28472+P34903); test: Binding affinity by displacement of [3H]Ro-151788 from recombinant human gamma-aminobutyric-acid A receptor alpha3,beta3,gamma2 stably expressed in L cells; type: cell-based; outline: as §2
T4 sequence (P18507 whole entry): T1 sequence (P18507 whole entry)
T4 sequence (P28472 whole entry): T1 sequence (P28472 whole entry)
T4 sequence (P34903 whole entry): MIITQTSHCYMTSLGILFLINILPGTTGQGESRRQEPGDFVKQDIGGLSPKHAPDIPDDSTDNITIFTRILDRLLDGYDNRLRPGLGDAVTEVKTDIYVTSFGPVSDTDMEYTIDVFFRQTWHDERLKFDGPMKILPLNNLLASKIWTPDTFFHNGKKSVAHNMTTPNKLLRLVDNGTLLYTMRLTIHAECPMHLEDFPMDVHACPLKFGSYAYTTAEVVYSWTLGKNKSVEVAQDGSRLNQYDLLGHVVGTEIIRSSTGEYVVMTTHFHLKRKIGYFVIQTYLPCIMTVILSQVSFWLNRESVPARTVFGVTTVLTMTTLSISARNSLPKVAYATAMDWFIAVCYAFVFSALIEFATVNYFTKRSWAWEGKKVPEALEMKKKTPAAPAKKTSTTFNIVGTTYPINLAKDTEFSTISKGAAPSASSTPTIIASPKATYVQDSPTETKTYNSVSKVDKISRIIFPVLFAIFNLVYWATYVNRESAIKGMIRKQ

[8] = biological target: T3, GABA-A receptor; alpha-5/beta-3/gamma-2; test: Displacement of [3H]Ro-151788 from human GABA-A receptor alpha-5-beta-3-gamma-2 subunits expressed in L(tk-) cells; type: cell-based; outline: as §2
[9] = biological target: T1, GABA-A receptor; alpha-1/beta-3/gamma-2; test: Displacement of [3H]Ro-151788 from human GABA-A receptor alpha-1-beta-3-gamma-2 subunits expressed in L(tk-) cells; type: cell-based; outline: as §2
[10] = biological target: T2, GABA-A receptor; alpha-2/beta-3/gamma-2; test: Displacement of [3H]Ro-151788 from human GABA-A receptor alpha-2-beta-3-gamma-2 subunits expressed in L(tk-) cells; type: cell-based; outline: as §2

Row | Structure (SMILES) | Ki [1] | percent modulation of GABA EC20 response [2] | Ki [3] | percent modulation of GABA EC20 response [4] | Ki [5] | percent modulation of GABA EC20 response [6] | Ki [7] | Ki [8] | Ki [9] | Ki [10]
1 | COC(=O)c1cc(-c2ccc(OC)cc2)c(-c2ccncc2)n(C)c1=O | 1020 nM | 3% | 320 nM | -25% | 390 nM | 8% | 79 nM |  |  | 
2 | COc1ccc(-c2cc(-c3noc(C)n3)c(=O)n(C)c2-c2ccncc2)cc1 | 260 nM | 111% | 1100 nM | 81% |  |  | 320 nM | 1300 nM |  | 
3 | COC(=O)c1cc(-c2ccc(OC)cc2)c(-c2ccccn2)n(C)c1=O | > 3000 nM |  | > 667 nM |  | > 667 nM |  | 510 nM |  |  | 
4 | COc1ccc(-c2cc(-c3ncc(C)s3)c(=O)n(C)c2-c2ccncc2)cc1 | 330 nM |  | 380 nM |  | > 1000 nM |  | 250 nM |  |  | 
5 | COc1ccc(-c2cc(-c3nc(C)ns3)c(=O)n(C)c2-c2ccncc2)cc1 | 90 nM | 117% | 42 nM | 138% | > 667 nM | 97% | 25 nM |  |  | 
6 | COc1ccc(-c2cc(-c3nc(C4CC4)cs3)c(=O)n(C)c2-c2ccncc2)cc1 | 31 nM | 29% | 24 nM | 35% | > 1000 nM |  | 12 nM |  |  | 
7 | COc1ccc(-c2cc(-c3nccs3)c(=O)n(C)c2-c2ccncc2)cc1 | 45 nM | 56% | 37 nM | 32% |  | 67% | 6.2 nM | > 1000 nM |  | 
8 | COC(=O)c1cc(-c2ccc(OC)cc2)c(-c2cccnc2)n(C)c1=O |  |  | 76 nM |  | > 667 nM |  | 73 nM |  | 680 nM | 
9 | COc1ccc(-c2cc(C#N)c(OC)nc2-c2ccc(N(C)C)cc2)cc1 | > 30000 nM |  | > 30000 nM |  | > 667 nM |  | > 30000 nM |  |  | 
10 | COc1ccc(-c2cc(-c3noc(C4CC4)n3)c(=O)n(C)c2-c2ccncc2)cc1 | 310 nM | 120% | 240 nM | 150% |  | 142% | 60 nM |  |  | 
11 | COC(=O)c1cc(-c2ccc(OC)cc2)c(-c2ccccc2)n(C)c1=O |  |  | 340 nM |  | 393 nM |  | 210 nM |  | 625 nM | 
12 | COc1ccc(-c2cc(-c3cc(C)cs3)c(=O)n(C)c2-c2ccncc2)cc1 | 41 nM |  |  |  |  |  | 23 nM | 340 nM |  | 38 nM
13 | COC(=O)c1cc(-c2ccccc2)c(-c2ccc(N(C)C)cc2)n(C)c1=O | 630 nM |  | 470 nM |  | > 667 nM |  | 270 nM |  |  | 
14 | Cc1csc(-c2cc(-c3ccncc3)c(-c3ccncc3)n(C)c2=O)n1 |  | -23% |  | -4% |  |  | 6.7 nM | 270 nM | 24 nM | 20 nM
15 | Cc1csc(-c2cc(-c3ccc(F)cc3)c(-c3ccncc3)n(C)c2=O)n1 | 13 nM | 57% | 8 nM | 41% | 380 nM |  | 3.5 nM |  |  | 
16 | COc1ccc(-c2cc(-c3nc(C)cs3)c(=O)n(C)c2-c2cccnc2)cc1 | 12.8 nM | 78% | 5 nM | 77% | > 667 nM |  | 3.8 nM |  |  | 
17 | COC(=O)c1cc(-c2ccccc2)c(-c2ccccc2)n(C)c1=O | 520 nM |  |  |  |  |  | 270 nM |  |  | 
18 | COc1ccc(-c2cc(-c3ccccc3)c(=O)n(C)c2-c2ccncc2)cc1 | 83 nM | 45% | 130 nM | 63% | > 1000 nM |  | 24 nM |  |  | 
19 | COc1ccc(-c2cc(-c3ccsc3)c(=O)n(C)c2-c2ccncc2)cc1 | 39 nM |  | 51 nM | 18% | 450 nM |  | 12 nM |  |  | 
